# Screens deposited in PubChem by several laboratories.
# Only some compounds are listed: those with a hit (about 4.3% of all), similar ones and a draw of the others.
# AHR act: human AHR activation; AID 2796; activation, % at 5 µM; hit rate 2.5% among 320,000; P35869; AHR-responsive luciferase reporter cells, luminescence; in the data active means activation above about 47%;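 further: 0% = vehicle wells and 100% = reference agonist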
# Target sequence (P35869 whole entry, looked up): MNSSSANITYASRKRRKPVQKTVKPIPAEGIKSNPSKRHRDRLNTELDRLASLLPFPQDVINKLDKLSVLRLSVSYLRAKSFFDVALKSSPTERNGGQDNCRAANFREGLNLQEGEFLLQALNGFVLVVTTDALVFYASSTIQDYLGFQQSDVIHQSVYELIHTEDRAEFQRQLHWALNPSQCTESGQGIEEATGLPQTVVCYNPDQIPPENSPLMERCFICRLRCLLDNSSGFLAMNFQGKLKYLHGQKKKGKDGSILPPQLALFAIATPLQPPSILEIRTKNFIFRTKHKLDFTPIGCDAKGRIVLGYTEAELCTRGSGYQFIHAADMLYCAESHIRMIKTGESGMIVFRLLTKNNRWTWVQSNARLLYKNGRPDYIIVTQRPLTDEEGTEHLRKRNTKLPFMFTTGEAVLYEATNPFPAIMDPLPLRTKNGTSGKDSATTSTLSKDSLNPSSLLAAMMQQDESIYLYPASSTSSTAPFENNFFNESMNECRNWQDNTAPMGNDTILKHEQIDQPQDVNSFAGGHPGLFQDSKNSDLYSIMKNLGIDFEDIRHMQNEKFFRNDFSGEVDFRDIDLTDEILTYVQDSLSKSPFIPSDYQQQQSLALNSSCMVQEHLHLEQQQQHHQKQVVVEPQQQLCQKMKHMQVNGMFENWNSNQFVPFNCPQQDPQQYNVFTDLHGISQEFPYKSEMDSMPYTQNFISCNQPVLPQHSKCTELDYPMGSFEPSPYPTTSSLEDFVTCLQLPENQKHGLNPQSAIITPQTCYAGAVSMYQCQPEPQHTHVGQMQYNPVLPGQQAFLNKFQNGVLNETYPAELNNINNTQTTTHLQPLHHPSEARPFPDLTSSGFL
# SR-BI DiI inh: mouse SR-BI HDL lipid transfer inhibition; Q61009; ldlA[mSR-BI] CHO cells, DiI-HDL uptake fluorescence, 3 h; inhibition, % at 12.5 µM; hit rate 0.96% among 320,000;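 active means mean replicate inhibition of at least 70% and a set share of replicates each scoring 70 or more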;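 further: 0% = median of neutral control wells and 100% = median of positive control wells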
# SR-BI DiI-HDL act: enhances SR-BI lipid uptake from DiI-HDL; hit rate 0.096% among 320,000; activation, % at 12.5 µM; CHO ldlA[mSR-BI] cells, DiI-HDL uptake fluorescence, 3 h; 100 = double the neutral-control signal;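 active means mean replicate activation of at least 60% and every replicate at or above 60%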;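 further: 0% = median plate neutral-control signal and 100% = twice that signal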
#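 Test system: SR-BI-overexpressing, LDLR-lacking CHO cells; Also added: labelled HDL, 10 µg/mL; Measured by: bottom-read cell fluorescence after medium removal, ex 550/em 595 nm; Timing: 3 h uptake period with compound, 37 °C; Buffer or medium: F12, 0.5% BSA, 25 mM HEPES; Doses: single compound concentration, delivered by pin transfer.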
# SMARCA2 act: activators of SMARCA2 function; MG213 cells, MMTV-luciferase reporter, dexamethasone, overnight; activation, % at 9.1 µM; hit rate 1% among 370,000; AID 652017; in the data active means activation above about 7.8%;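 further: 0% = vehicle wells and 100% = reference activator wells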
# Hep lipid drop: hepatic lipid droplet formation modulation. inhibition, % at 6.5 µM. AML12 mouse hepatocytes, oleate lipid droplets, BODIPY imaging. AID 1656. hit rate 0.4% among 240,000;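 active means lipid droplet intensity inhibited by at least 50%, with more than 500 cells counted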
#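 Assay system: AML12 mouse liver cells | Compound dosing: One dose, 6.5 µM compound | Read-out basis: Droplet intensity reduction, % inhibition | Measured by: Fluorescence imaging, 20x objective, two fields per well | Schedule: Overnight treatment with compound plus oleate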
# Yeast superoxide: caloric restriction mimetics inhibiting age-related superoxide in yeast | S. cerevisiae aged cells, superoxide DHE fluorescence; stronger effect = lower value | superoxide response (% of plate mean), % at 10 µM | hit rate 0.18% among 330,000 | AID 2690;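 active means superoxide response under a set limit, about three screen SD below normal, cut at about 65% in these data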;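 further: yeast aged for seven days with compound at 30 °C before DHE staining; 100% = average MFI of all compound-treated wells on the plate with controls excluded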
# * = called active by the depositor; . = no result shown.
SMILES,AHR act,SR-BI DiI inh,SR-BI DiI-HDL act,SMARCA2 act,Hep lipid drop,Yeast superoxide
O=C(Cc1ccccc1)N1O[C@H]2C=C[C@@H]1C2,.,.,.,-1,.,.
Brc1cc(Br)c2nc(-c3cccs3)ccc2c1,52*,15,-15,4,-2,101
Cc1cc(-c2ccccc2)nc(N/N=C/c2ccc([N+](=O)[O-])cc2)n1,-5,73*,-73,-3,-22,90
CCOC(=O)C1=CCN(S(=O)(=O)c2ccc(Cl)cc2)C1c1cccc(F)c1 (configuration not stated),.,.,.,0,.,.
COc1cccc(C(=O)N[C@H](C(=O)N2CCC[C@H]2C(=O)NCc2ccccc2)C2CCCCC2)c1,.,.,.,-4,.,.
O=C(CCc1ccccc1)N[C@H]1[C@@H](OC(=O)c2ccc([N+](=O)[O-])cc2)CCC[C@]12C(=O)N(Cc1ccccc1)c1ccccc12,.,.,.,-2,.,.
Brc1csc(/C=N/Nc2nc3ccccc3s2)c1,100*,47,-47,0,24,81
COc1ccc(Br)cc1Cn1nnc(C(=O)Nc2ccc3c(c2)OCCO3)c1N,60*,23,-23,2,-3,111
Nc1nnnn1/N=C/c1ccccc1OCc1ccc(Cl)cc1,5,17,-17,0,16,93
C(=N\Nc1nc(Nc2ccccc2)nc(Nc2ccccc2)n1)/c1ccncc1,28,25,-25,4,-8,101
COC(=O)[C@]12C[C@H](CC(=O)N3CCCC3)C(=O)N(Cc3ccc4c(c3)OCO4)C1=C[C@H](C(C)C)O[C@@H]2C1CC1,.,.,.,5,.,.
COc1ccc(C(=O)OCCCN(C)C2CN(Cc3cn(Cc4ccccc4C(F)(F)F)nn3)S(=O)(=O)C2)cc1OC (configuration not stated),.,.,.,1,.,.
O=[N+]([O-])c1ccc2nc(-c3ccccc3)n(OCc3ccc(Cl)cc3)c2c1,38,78*,-78,3,.,113
COc1cc2cc(-c3ccc(OC)c(OC)c3C)nc(N)c2cc1OC,7,.,.,-3,.,98
Cc1ccc(C(=O)NC(=S)Nc2ccc(-c3cc4ccccc4oc3=O)cc2)c(C)c1,-3,82*,-82,-6,0,102
Cn1c(O)c(/C=N/Nc2ccccc2)c(=O)n(C)c1=O,58*,-2,2,2,23,88
CCOc1ccc(CCNC(=O)c2nnn(CC(=O)Nc3ccc(OC)c(OC)c3)c2N)cc1OCC,5,72*,-72,0,4,93
COc1cc2cc(C(=O)Nc3ccccc3)c(N)nc2cc1OC,48*,31,-31,2,.,102
Cc1cc(C)nc(NC2=NCC(=O)N2c2ccccc2)n1,38,-6,6,-5,2,108
CC(=O)c1cc(-c2ccc3nonc3c2)c(=O)n2c1CCC2,.,.,.,0,.,.
Cc1cc(-c2n[nH]c(=S)n2/N=C/c2cccc(O)c2)n[nH]1,4,-19,19,-3,14,65*
O=C(NCc1ccco1)Nc1c(Cl)cc(Cl)cc1Cl,.,.,.,-4,.,.
CCCc1ccc(-c2cc(NC(=O)Cc3c(C)[nH]c4ccccc34)ccc2Nc2cccnc2)cc1,.,.,.,1,.,.
CC(=O)c1cc2c(cc1NS(=O)(=O)c1ccccc1)OCO2,1,4,-4,4,6,102
O=C(N/N=C/c1ccccn1)c1cc([N+](=O)[O-])cc([N+](=O)[O-])c1,15,-6,6,2,12,120
SMILES,AHR act,SR-BI DiI inh,SR-BI DiI-HDL act,SMARCA2 act,Hep lipid drop,Yeast superoxide
COc1cccc(-c2cc(=O)c3cc(NC(C)=O)ccc3[nH]2)c1,15,-10,10,3,19,87
COc1cc(C(C)=O)ccc1OCc1cc(C(=O)N(C)CCC2CCCCO2)no1 (configuration not stated),23,11,-11,7,-2,104
Oc1[nH]c2ccc(Br)cc2c1N=Nc1ccc(F)cc1,62*,2,-2,4,.,103
S=C(Nc1ccccc1)OC1CCC12CCC(c1ccccc1)CC2 (configuration not stated),.,.,.,-2,.,.
COc1ccc(-c2cc3c(=O)n(CC(=O)N4CCN(C)CC4)ncn3n2)cc1,73*,-10,10,3,11,110
Cc1nc2ccc(S(=O)(=O)NCC(=O)NCc3ccccc3Cl)cc2s1,.,.,.,-2,.,.
O=c1[nH]c(CSc2ncccn2)nc2c1cnn2-c1ccccc1,119*,-11,11,-2,-8,106
COc1cc2sc3ccc(C#CC4(O)CCCCC4)cc3c(=O)c2cc1OC,0,69,-69,7.8*,.,103
COc1ccc(Cl)cc1NC(=O)C1CCN(C(=O)C2CC(=O)N(c3ccc(C)cc3)C2)CC1 (configuration not stated),0,89*,-89,-2,-1,102
COc1ccccc1NC(=O)c1cc2ccccc2o/c1=N\O,67*,29,-29,7,.,96
Cc1cc(C(=O)N/N=C/c2cn[nH]c2-c2ccccc2)cs1,96*,3,-3,-2,2,93
COc1ccc(NC(=O)/C(C#N)=C/c2c(C)nn(-c3ccc(F)cc3)c2Cl)cc1OC,1,76*,-76,-1,7,105
COc1ccc(OC)c2c1C(=O)CC2C (configuration not stated),.,.,.,5,.,.
O=C(CSc1nc2ccccc2nc1N1CCOCC1)N1CCN(c2cccc(C(F)(F)F)c2)CC1,.,.,.,-7,.,.
COCc1cc(N2CCN(C(=O)OC(C)(C)C)C[C@@H]2C)ccc1N1CC[C@@H](O)C1,.,.,.,-2,.,.
COc1ccc(Nc2ncnc3sc(-c4ccccc4)cc23)cc1OC,38,93*,-93,-3,-13,98
COc1ccc2nc(NN=Cc3cccc(C)n3)cc(C)c2c1,.,.,.,4,.,.
O=C(NCc1ccccc1)[C@@H]1CCCN1C(=O)[C@H]1CCCN1C(=O)c1ccc(F)c(F)c1,.,.,.,0,.,.
Cc1nc(SCC(=O)Nc2nccs2)c(C#N)c(C)c1C,64*,5,-5,-2,.,107
COC(=O)c1ccccc1NCc1cc(=O)oc2cc(O)c(O)cc12,0,-4,4,-2,-7,85
CN(N=Cc1ccccc1O)C(=O)c1ccccc1N,.,.,.,-2,.,.
CC1(O)CC(c2ccc(Cl)cc2)=NN1C(=O)c1ccc(Cl)cc1 (configuration not stated),8,29,-29,-1,3,102
O=C(N/N=C/c1ccc(O)cc1O)c1ccc(CN2C(=O)c3cccc4cccc2c34)cc1,4,124*,-124,-5,-30,92
c1ccc(-c2cc3c(ccc4nonc43)nn2)cc1,48*,3,-3,-1,.,107
O=C(NCc1ccc(F)cc1)C1CCC(CNc2c(N3CCCCC3)c(=O)c2=O)CC1 (configuration not stated),-1,-49,49,-2,25,63*
O=C(O)Cc1coc2ccc3ccccc3c12,3,-15,15,-2,25,103
Cc1cccc(C)c1Nc1nnc(SCc2nc3ccccc3c(=O)[nH]2)s1,69*,-9,9,-1,5,99
